Measurements published in ChEMBL document CHEMBL4020823, “Highly Selective, Potent, and Oral mTOR Inhibitor for Treatment of Cancer as Autophagy Inducer” (J Med Chem, 2018).
Activity calls are given as the source filed them. No cut-off for these calls is given here.

Key:
[1] = Half life in Sprague-Dawley rat at 20 mg/kg, iv administered as single dose by HPLC analysis; assay type: ADME, organism-based; details: in vivo
Procedure, shortened: (§1)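 Rats fasted overnight, then given one 20 mg/kg dose either iv or po. Blood was collected and centrifuged at once to obtain plasma. Plasma drug levels were measured by HPLC, and PK parameters were derived from the concentration-time data.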

Mus musculus [2] = assay: Up regulation of LC3B levels in human T47D cells xenografted in BALB/c nude mouse administered via oral gavage after 3 weeks by hematoxylin and eosine staining based light microscopic assay; assay type: functional, cell-based
Procedure, shortened: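 Tumors taken from daily-dosed T-47D xenograft mice, formalin-fixed and paraffin-embedded, cut into 5 μm sections. Sections deparaffinized, rehydrated, and incubated overnight at 4 °C with anti-LC3B at 1:100. Then biotin-labeled secondary for 1 h at room temperature, ABC-peroxidase with DAB, hematoxylin counterstain. Read by light microscopy.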

MDA-MB-231 = assay: Induction of autophagy in human MDA-MB-231 cells assessed as increase in LC3-2 level at 0.25 to 0.5 uM after 48 hrs by Western blot analysis; assay type: functional, cell-based
Procedure, shortened: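 Cells treated with test agents at several concentrations for 2 days (48 h). LC3B-II detected by Western blot on lysates, with β-actin as internal control. Membranes blocked in 5% skim milk, primary antibodies at 4 °C overnight, peroxidase-conjugated anti-mouse or anti-rabbit IgG secondary, ECL detection.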

Homo sapiens [3] = species on record: Homo sapiens; assay: Inhibition of mTORC1 in human T47D cells assessed as reduction in 4E-BP1 phosphorylation at Thr37/46 residues at 0.25 to 0.5 uM by Western blot analysis; assay type: cell-based
Procedure, shortened: (§2)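 Cells treated with the indicated concentrations, then whole-cell lysates immunoblotted. mTORC1 activity read as S6 and 4E-BP1 phosphorylation; mTORC2 activity read as AKT Ser473 phosphorylation. Blocking in 5% skim milk, primary antibodies at 4 °C overnight, peroxidase-conjugated secondary, ECL detection.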

[4] = Half life in Sprague-Dawley rat at 20 mg/kg, po administered as single dose by HPLC analysis; assay type: ADME, organism-based; details: in vivo; procedure, shortened: as §1
HeLa [5] = assay: Inhibition of mTORC2 in human HeLa cells assessed as reduction in AKT phosphorylation at Ser473 residues at 0.5 to 1 uM by Western blot analysis; assay type: cell-based; procedure, shortened: as §2
SiHa = assay: Cell cycle arrest in human SiHa cells assessed as decrease in S-phase at 0.25 to 0.5 uM after 24 hrs by propidium iodide-staining based flow cytometric analysis; assay type: functional
Procedure, shortened: (§3)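 Cells were seeded at 5 × 10^5 cells/mL. At 24 h after plating they were treated with increasing concentrations for 24 h, washed in PBS, and fixed in ice-cold 70% ethanol for at least 24 h. They were stained with propidium iodide plus RNase A for 30 min at 37 °C and analysed by flow cytometry for phase distribution.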

[6] = test system: PI3-kinase p110-alpha/p85-alpha (Homo sapiens), P27986+P42336 [H1047R]; assay: Inhibition of full length recombinant human p85alpha/PI3K p110alpha H1047R mutant at 1 uM relative to control
Procedure, shortened: (§4)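 Eurofins KinaseProfiler panel with compound at a single 1 μM concentration. ATP at the Km of each kinase. Result is % inhibition, mean of two independent experiments.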

Mus musculus [7] = species on record: Mus musculus; assay: Inhibition of full length recombinant mouse p85alpha/PI3K p110alpha E542K mutant at 1 uM relative to control; procedure, shortened: as §4
[8] = target: Phosphatidylinositol 4-phosphate 3-kinase C2 domain-containing subunit alpha (Homo sapiens) (UniProt O00443); assay: Inhibition of human PI3KC2alpha at 1 uM relative to control; procedure, shortened: as §4
T47D = assay: Antitumor activity against human T47D cells xenografted in BALB/c nude mouse assessed as tumor weight at 60 mg/kg, po administered via gavage after 3 weeks (reference value: 1.23 g); assay type: functional
MCF7 [9] = assay: Cell cycle arrest in human MCF7 cells assessed as decrease in S-phase at 0.25 to 0.5 uM after 24 hrs by propidium iodide-staining based flow cytometric analysis; assay type: functional; procedure, shortened: as §3
Mus musculus [10] = species on record: Mus musculus; assay: Inhibition of full length recombinant mouse PI3K p110alpha/p65alpha at 1 uM relative to control; procedure, shortened: as §4
[11] = AUC (0 to infinity) in Sprague-Dawley rat at 20 mg/kg, po administered as single dose by HPLC analysis; assay type: ADME, organism-based; parameters: dose 20 mg/kg, route oral, time infinity; details: in vivo; procedure, shortened: as §1
[12] = target: PI3K p110 beta/p85 beta (Mus musculus) (UniProt Q8BTI9+O08908); assay: Inhibition of full length recombinant mouse PI3K p110beta/p85beta at 1 uM relative to control; assay type: protein-complex assay; procedure, shortened: as §4
Homo sapiens [13] = species on record: Homo sapiens; assay: Inhibition of mTORC2 in human T47D cells assessed as reduction in AKT phosphorylation at Ser473 residues at 0.25 to 0.5 uM by Western blot analysis; assay type: cell-based
Procedure, shortened: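 Cells exposed to a range of compound concentrations; whole-cell lysates immunoblotted for phospho-AKT (Ser473) as the mTORC2 readout, alongside S6 and 4E-BP1 phosphorylation for mTORC1. Membranes blocked in 5% skim milk, primary antibodies overnight at 4 °C, peroxidase-conjugated anti-mouse or anti-rabbit IgG secondary, ECL detection. Rapamycin as comparator.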

[14] = target: PI3K p110 beta/p85 alpha (Mus musculus) (UniProt P26450+Q8BTI9); assay: Inhibition of full length recombinant mouse PI3K p110beta/p85alpha at 1 uM relative to control; assay type: protein-complex assay; procedure, shortened: as §4
[15] = target: PI3K p110 beta/p85 alpha (Homo sapiens) (UniProt P27986+P42338); assay: Inhibition of full length recombinant human PI3K p110beta/p85alpha at 1 uM relative to control; assay type: protein-complex assay; procedure, shortened: as §4
HeLa [16] = assay: Inhibition of mTORC1 in human HeLa cells assessed as reduction in 4E-BP1 phosphorylation at Thr37/46 residues at 0.5 to 1 uM by Western blot analysis; assay type: cell-based; procedure, shortened: as §2
[17] = Cmax in Sprague-Dawley rat at 20 mg/kg, po administered as single dose by HPLC analysis; assay type: ADME, organism-based; parameters: dose 20 mg/kg, route oral; details: in vivo; procedure, shortened: as §1
[18] = Tmax in Sprague-Dawley rat at 20 mg/kg, po administered as single dose by HPLC analysis; assay type: ADME, organism-based; details: in vivo
Procedure, shortened: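 Rats fasted overnight, then given a single 20 mg/kg dose either iv or po. Blood collected and centrifuged immediately to obtain plasma. Plasma drug levels measured by HPLC, and pharmacokinetic parameters derived from both routes.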

[19] = target: Serine-protein kinase ATM (Homo sapiens, UniProt Q13315); assay: Inhibition of full length recombinant human ATM
MCF7 [20] = assay: Induction of autophagy in human MCF7 cells assessed as increase in LC3-2 level at 0.25 to 0.5 uM after 48 hrs by Western blot analysis; assay type: functional, cell-based
Procedure, shortened: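 Cells were treated for 48 h (2 days) with varying concentrations. Whole-cell lysates were immunoblotted for LC3B-II with β-actin as the internal control. Membranes were blocked in 5% skim milk, incubated with primary antibody overnight at 4 °C, then with peroxidase-conjugated secondary, and developed by ECL.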

MCF7 [21] = assay: Growth inhibition of human MCF7 cells after 72 hrs by CCK8 assay; assay type: functional, cell-based; details: MCF7, 72 h
Procedure, shortened: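 Cells were seeded at 2000–3000 per well and grown 24 h in serum-containing medium. They were then exposed to serially diluted compound for 72 h at 37 °C, 5% CO2. CCK8 reagent was added for 1–4 h and absorbance read at 450 nm. Inhibition = (AC − AS)/(AC − Ab) × 100%. IC50 is the average of at least three independent determinations.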

Sequence of Phosphatidylinositol 4-phosphate 3-kinase C2 domain-containing subunit alpha (Homo sapiens) (O00443 whole entry, the tested form may be a part): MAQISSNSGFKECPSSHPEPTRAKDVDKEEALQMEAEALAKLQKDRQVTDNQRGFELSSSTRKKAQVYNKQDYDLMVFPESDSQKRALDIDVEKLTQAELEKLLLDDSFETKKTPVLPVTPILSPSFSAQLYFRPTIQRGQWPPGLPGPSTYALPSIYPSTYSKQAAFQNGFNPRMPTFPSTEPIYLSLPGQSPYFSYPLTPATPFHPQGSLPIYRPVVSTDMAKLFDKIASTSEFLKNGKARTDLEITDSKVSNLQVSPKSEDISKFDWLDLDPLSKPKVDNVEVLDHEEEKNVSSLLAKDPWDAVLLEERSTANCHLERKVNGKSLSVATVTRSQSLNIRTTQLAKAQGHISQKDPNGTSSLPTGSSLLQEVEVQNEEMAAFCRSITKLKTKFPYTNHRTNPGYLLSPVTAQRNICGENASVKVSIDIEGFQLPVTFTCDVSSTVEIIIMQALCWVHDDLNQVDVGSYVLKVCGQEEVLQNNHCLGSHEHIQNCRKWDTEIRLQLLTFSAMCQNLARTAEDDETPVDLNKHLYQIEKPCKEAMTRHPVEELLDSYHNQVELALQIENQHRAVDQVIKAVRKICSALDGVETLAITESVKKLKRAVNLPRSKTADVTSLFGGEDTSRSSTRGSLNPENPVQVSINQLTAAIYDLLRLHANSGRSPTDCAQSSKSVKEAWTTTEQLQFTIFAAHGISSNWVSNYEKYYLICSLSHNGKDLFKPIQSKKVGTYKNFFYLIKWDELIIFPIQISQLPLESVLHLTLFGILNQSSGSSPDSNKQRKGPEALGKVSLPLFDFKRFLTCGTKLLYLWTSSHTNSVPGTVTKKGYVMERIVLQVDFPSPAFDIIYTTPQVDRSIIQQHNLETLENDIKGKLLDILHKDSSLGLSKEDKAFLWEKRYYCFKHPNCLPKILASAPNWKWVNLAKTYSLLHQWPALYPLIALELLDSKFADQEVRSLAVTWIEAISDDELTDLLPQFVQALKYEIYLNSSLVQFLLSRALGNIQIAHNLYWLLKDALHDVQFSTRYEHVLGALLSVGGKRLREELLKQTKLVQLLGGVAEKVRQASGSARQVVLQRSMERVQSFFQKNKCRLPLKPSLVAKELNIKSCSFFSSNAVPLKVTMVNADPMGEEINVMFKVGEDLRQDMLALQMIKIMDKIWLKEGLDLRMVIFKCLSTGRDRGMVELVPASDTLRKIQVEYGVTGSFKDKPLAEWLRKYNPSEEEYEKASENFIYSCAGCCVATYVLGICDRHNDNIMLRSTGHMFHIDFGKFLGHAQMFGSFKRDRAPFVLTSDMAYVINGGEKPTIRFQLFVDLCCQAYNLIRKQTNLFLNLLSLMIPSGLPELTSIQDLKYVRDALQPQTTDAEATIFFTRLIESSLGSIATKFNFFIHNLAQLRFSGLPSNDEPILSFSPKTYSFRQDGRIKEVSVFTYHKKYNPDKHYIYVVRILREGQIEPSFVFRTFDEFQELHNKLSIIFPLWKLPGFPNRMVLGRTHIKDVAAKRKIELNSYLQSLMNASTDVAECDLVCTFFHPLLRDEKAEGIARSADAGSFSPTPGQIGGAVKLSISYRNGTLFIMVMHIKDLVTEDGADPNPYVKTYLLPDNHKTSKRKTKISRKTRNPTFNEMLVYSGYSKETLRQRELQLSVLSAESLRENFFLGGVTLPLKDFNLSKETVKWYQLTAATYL
Sequence of PI3K p110 beta/p85 alpha (Homo sapiens) (P27986 2-724 limits assumed): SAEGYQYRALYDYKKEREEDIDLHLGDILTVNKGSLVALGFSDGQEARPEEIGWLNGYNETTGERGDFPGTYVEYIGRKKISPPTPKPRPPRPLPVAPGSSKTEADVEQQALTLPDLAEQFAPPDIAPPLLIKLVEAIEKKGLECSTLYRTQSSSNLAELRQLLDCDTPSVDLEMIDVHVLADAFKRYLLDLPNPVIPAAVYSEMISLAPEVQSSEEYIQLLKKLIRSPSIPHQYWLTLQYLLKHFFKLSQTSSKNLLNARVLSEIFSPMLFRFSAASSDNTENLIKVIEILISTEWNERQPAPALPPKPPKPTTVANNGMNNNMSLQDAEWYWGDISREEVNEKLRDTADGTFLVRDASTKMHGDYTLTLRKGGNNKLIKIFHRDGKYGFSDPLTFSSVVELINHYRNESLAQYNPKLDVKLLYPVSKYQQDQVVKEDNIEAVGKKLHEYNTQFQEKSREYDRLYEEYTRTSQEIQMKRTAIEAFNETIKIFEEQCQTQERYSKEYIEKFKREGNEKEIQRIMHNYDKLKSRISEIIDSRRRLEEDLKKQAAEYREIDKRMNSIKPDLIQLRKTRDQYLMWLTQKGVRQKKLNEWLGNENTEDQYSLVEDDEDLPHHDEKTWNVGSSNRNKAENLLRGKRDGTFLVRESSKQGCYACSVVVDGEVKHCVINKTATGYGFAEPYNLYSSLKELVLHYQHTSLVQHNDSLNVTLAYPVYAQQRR
Sequence of PI3K p110 beta/p85 alpha (Homo sapiens) (P42338 whole entry partner): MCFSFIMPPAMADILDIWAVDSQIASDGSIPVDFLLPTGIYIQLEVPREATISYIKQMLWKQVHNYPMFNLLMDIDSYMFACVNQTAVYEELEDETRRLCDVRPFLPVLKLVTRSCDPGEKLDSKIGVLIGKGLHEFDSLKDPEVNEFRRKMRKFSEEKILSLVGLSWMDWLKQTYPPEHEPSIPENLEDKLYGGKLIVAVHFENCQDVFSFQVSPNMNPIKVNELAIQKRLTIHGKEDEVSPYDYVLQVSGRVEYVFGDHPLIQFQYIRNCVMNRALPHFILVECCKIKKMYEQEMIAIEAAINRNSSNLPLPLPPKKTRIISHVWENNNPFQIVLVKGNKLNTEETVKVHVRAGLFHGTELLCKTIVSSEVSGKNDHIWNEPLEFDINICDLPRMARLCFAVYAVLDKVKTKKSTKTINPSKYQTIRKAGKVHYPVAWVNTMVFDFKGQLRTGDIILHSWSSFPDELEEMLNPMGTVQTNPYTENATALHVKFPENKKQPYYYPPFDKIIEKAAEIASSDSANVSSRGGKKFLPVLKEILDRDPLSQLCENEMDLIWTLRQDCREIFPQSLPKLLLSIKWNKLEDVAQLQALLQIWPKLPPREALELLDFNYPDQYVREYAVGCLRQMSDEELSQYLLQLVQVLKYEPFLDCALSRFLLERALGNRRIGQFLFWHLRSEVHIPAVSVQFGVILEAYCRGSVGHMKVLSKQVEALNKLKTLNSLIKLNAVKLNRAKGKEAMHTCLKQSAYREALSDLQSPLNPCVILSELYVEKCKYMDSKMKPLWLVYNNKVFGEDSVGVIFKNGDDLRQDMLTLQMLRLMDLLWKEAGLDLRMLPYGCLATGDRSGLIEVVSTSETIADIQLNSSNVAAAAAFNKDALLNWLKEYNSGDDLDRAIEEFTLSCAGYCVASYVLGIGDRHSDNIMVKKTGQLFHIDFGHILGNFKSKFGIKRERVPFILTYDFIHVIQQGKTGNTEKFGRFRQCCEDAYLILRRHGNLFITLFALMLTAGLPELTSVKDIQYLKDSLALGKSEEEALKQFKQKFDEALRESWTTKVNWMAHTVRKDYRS

## N#CCN1CCC(n2c(=O)cnc3cnc4ccc(-c5ccc(N)nc5)cc4c32)CC1
[1]
  half-life: 7.57 h
Mus musculus [2]
  Activity: Dose-dependent effect
MDA-MB-231
  Activity: Active
Homo sapiens [3]
  inhibition: Active
[4]
  half-life: 9.98 h
HeLa [5]
  inhibition: Active
SiHa
  Activity: Active
[6]
  inhibition: 2%
Mus musculus [7]
  inhibition: 10%
[8]
  inhibition: 4%
T47D
  Activity: 0.194 g
MCF7 [9]
  Activity: Active
Mus musculus [10]
  inhibition: 9%
[11]
  AUC(0-inf): 2850 ng·h/mL
[12]
  inhibition: 8%
Homo sapiens [13]
  inhibition: Active
[14]
  inhibition: 5%
[15]
  inhibition: 7%
HeLa [16]
  inhibition: Active
[17]
  Cmax: 807 ng/mL
[18]
  Tmax: 3 h
[19]
  IC50: 62 nM
MCF7 [20]
  Activity: Active
MCF7 [21]
  IC50: 103 nM
